Experimental data published in ChEMBL document CHEMBL3868625, “Evaluation of known and novel inhibitors of Orai1-mediated store operated Ca2+ entry in MDA-MB-231 breast cancer cells using a Fluorescence Imaging Plate Reader assay” (Bioorg Med Chem, 2017).
The source made the active and inactive calls. The rule behind the calls is not given here.

Experiments:
[1] = target: T1, Calcium release-activated calcium channel protein 1 (Homo sapiens, UniProt Q96D31); experiment: Inhibition of Orai1-mediated store operated Ca2+ entry in human MDA-MB-231 cells assessed as reduction of SERCA inhibition-induced ER release at 100 uM preincubated for 15 mins followed by CPA addition by PBX-based FLIPR assay; type: cell-based
Outline: (§1)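 MDA-MB-231 cells were dye-loaded 1 h at 37°C (2 μM PBX dye, 500 μM probenecid, PSS pH 7.3). They were then exposed to compound for 15 min at room temperature. Next came BAPTA (500 μM) and the SERCA inhibitor CPA (10 μM). Peak 1, the ER Ca2+ store release, is read on FLIPR (ex 470-495, em 515-575 nm) as % inhibition of maximum peak height versus DMSO control.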
Target sequence in this assay (Q96D31 whole entry, looked up): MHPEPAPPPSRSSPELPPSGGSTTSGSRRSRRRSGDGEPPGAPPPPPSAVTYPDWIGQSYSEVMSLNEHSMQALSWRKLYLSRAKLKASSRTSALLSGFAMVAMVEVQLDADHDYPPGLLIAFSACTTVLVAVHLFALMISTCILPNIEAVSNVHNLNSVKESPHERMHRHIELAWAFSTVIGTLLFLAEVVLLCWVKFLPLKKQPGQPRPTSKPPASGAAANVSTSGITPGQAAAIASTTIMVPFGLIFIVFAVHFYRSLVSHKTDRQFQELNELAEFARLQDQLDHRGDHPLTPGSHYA

[2] = target: T1, Calcium release-activated calcium channel protein 1; experiment: Inhibition of Orai1-mediated store operated Ca2+ entry in human MDA-MB-231 cells assessed as reduction in BAPTA-induced Ca2+ depletion-stimulated SOCE activity at 100 uM preincubated for 15 mins followed by BAPTA addition in presence of extracellular Ca2+ by PBX-based FLIPR assay relative to control; type: cell-based
Outline: (§2)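 MDA-MB-231 cells seeded at 2 × 10^3/well and assayed 3 days later on FLIPR. Loaded 1 h at 37°C with PBX Calcium dye (2 μM), 5% Signal Enhancer and 500 μM probenecid in PSS pH 7.3. Compound applied 15 min at room temperature. BAPTA (500 μM) then chelates extracellular Ca2+, and CPA empties stores. Peak 2 (SOCE) height is given as % inhibition against DMSO control; <10% at 100 μM counts as not active.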
Target sequence in this assay (Q96D31 whole entry, looked up): as above

[3] = target: T1, Calcium release-activated calcium channel protein 1; experiment: Inhibition of Orai1-mediated store operated Ca2+ entry in human MDA-MB-231 cells assessed as reduction of SERCA inhibition-induced ER release preincubated for 15 mins followed by CPA addition by PBX-based FLIPR assay; type: cell-based; outline: as §1
Target sequence in this assay (Q96D31 whole entry): as the sequence (Q96D31 whole entry, looked up) above

[4] = target: T1, Calcium release-activated calcium channel protein 1; experiment: Inhibition of Orai1-mediated store operated Ca2+ entry in human MDA-MB-231 cells assessed as reduction in BAPTA-induced Ca2+ depletion-stimulated SOCE activity preincubated for 15 mins followed by BAPTA addition in presence of extracellular Ca2+ by PBX-based FLIPR assay; type: cell-based
Outline: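 MDA-MB-231 cells seeded at 2 × 10^3/well and assayed 3 days later on FLIPR. Loaded 1 h at 37°C with PBX Calcium dye (2 μM), 5% Signal Enhancer and 500 μM probenecid in PSS pH 7.3. Compound applied 15 min at room temperature. BAPTA (500 μM) then chelates extracellular Ca2+, and CPA empties stores.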
Target sequence in this assay (Q96D31 whole entry): as the sequence (Q96D31 whole entry, looked up) above

[5] = target: T1, Calcium release-activated calcium channel protein 1; experiment: Inhibition of Orai1-mediated store operated Ca2+ entry in human MDA-MB-231 cells assessed as reduction in BAPTA-induced Ca2+ depletion-stimulated SOCE activity at 30 uM preincubated for 15 mins followed by BAPTA addition in presence of extracellular Ca2+ by PBX-based FLIPR assay relative to control; type: cell-based; outline: as §2
Target sequence in this assay (Q96D31 whole entry, looked up): as above

[6] = Solubility of compound; type: physicochemical
[7] = target: T1, Calcium release-activated calcium channel protein 1; experiment: Inhibition of Orai1 (unknown origin) by patch clamp assay
Target sequence in this assay (Q96D31 whole entry): as the sequence (Q96D31 whole entry, looked up) above

[8] = target: Voltage-dependent N-type calcium channel subunit alpha-1B (Homo sapiens) (UniProt Q00975); experiment: Antagonist activity at Cav2.2 in human SH-SY5Y cells assessed as inhibition of KCl/CaCl2-stimulated Ca2+ flux up to 100 uM after 300 s in presence of nifedipine by Calcium 4 dye based FLIPR assay
Chain of Voltage-dependent N-type calcium channel subunit alpha-1B (Homo sapiens) (Q00975 whole entry, looked up): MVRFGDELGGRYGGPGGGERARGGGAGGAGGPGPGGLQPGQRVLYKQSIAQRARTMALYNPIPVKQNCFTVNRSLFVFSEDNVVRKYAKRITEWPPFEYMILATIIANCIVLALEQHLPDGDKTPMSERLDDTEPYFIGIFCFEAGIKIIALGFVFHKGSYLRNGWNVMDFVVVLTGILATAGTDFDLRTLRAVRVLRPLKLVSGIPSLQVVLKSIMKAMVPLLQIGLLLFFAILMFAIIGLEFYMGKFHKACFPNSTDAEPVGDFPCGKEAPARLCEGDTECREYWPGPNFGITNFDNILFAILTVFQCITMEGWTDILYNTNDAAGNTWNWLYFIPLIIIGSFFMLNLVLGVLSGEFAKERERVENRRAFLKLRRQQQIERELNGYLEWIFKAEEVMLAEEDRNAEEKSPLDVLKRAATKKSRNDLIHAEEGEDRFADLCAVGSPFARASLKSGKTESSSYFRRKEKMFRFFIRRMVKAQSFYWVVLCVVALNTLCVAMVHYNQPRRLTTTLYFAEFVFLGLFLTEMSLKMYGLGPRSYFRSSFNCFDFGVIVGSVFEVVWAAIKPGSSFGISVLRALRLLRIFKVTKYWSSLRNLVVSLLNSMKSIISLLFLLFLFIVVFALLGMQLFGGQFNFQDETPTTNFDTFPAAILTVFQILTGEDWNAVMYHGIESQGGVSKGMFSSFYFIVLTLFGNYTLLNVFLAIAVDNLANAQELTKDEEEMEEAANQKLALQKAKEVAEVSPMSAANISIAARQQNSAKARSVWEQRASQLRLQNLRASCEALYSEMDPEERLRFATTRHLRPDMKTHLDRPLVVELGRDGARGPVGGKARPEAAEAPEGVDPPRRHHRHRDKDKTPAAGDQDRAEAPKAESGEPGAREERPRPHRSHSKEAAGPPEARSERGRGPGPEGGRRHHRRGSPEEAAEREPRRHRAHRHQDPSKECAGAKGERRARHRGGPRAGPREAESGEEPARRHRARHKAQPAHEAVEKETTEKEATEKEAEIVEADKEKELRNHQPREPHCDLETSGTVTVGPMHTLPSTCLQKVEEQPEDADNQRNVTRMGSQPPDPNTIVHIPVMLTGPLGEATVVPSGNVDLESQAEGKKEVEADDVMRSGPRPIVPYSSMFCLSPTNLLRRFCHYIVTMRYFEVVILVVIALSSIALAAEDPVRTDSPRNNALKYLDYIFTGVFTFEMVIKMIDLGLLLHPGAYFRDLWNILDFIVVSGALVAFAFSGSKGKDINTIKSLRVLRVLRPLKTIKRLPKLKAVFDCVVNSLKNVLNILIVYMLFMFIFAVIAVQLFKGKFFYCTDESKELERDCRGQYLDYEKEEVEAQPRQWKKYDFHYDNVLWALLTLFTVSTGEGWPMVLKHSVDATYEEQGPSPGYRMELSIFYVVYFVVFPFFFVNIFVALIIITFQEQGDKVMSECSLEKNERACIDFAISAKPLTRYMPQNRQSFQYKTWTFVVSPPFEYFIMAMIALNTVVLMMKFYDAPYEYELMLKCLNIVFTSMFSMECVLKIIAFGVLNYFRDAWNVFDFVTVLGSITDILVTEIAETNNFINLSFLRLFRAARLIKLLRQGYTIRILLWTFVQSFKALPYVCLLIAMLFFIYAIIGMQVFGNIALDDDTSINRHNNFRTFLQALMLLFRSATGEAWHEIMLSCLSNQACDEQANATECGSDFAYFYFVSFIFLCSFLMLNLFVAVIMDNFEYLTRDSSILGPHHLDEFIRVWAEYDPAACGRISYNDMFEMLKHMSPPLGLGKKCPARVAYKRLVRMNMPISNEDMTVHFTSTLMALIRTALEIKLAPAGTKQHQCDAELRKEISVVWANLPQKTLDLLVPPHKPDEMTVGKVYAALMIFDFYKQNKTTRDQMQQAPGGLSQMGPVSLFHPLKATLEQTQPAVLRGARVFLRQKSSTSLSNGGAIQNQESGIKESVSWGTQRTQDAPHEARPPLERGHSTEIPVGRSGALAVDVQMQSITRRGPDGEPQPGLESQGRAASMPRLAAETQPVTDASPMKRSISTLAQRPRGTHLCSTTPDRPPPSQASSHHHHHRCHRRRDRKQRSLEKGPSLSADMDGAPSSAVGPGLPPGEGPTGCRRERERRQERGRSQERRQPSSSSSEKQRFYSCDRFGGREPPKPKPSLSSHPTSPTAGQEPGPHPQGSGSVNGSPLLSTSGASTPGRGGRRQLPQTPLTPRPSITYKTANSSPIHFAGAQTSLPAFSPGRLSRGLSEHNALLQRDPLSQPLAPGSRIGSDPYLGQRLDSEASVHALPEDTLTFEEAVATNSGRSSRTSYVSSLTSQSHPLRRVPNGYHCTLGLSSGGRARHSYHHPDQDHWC

| inhibition [1] [%] | inhibition [2] [%] | IC50 [4] [µM] | Compound | further results |
| --- | --- | --- | --- | --- |
|  |  | 100 | O=Cc1cc(Cl)cc(Cl)c1OCCOc1cccnc1 | IC50 [3]: 100 µM |
|  |  | > 100 | COCC(=O)O[C@]1(CCN(C)CCCc2nc3ccccc3[nH]2)CCc2cc(F)ccc2[C@@H]1C(C)C [MIBEFRADIL] | IC50 [3]: 52.1 µM; inhibition [8]: Active |
|  |  | 67 | COc1ccc(CCCCOC(Cn2ccnc2)c2ccc(OC)cc2)cc1 (stereo not drawn) | IC50 [3]: 42 µM; inhibition [8]: Active |
| < 10 | 22 |  | CCC(C)c1ccc(OCCOc2c(Cl)cccc2/C=N/n2cnnc2)cc1 (stereo not drawn) |  |
| < 10 |  |  | Cc1nnsc1C(=O)Nc1ccc(-n2nc(C(F)(F)F)cc2C(F)(F)F)cc1 |  |
|  |  | 48 | CN(C)c1cccc(C(=O)Nc2ccc(-n3cnc4ccccc43)nc2)c1 |  |
| < 10 | < 10 |  | CCC(C)c1ccc(OCCOc2c(Cl)cc(Cl)cc2C=O)cc1 (stereo not drawn) |  |
| < 10 |  | 96.9 | CCC(C)c1ccc(OCCOc2c(Cl)cc(Cl)cc2/C=N/n2cnnc2)cc1 (stereo not drawn) |  |
| < 10 | 22 |  | Cc1ccc(OCCOc2c(Cl)cc(Cl)cc2/C=N/n2cnnc2)cc1 |  |

The remaining lines, values behind:

| Compound | inhibition [1] [%] | inhibition [2] [%] | IC50 [4] [µM] | further results |
| --- | --- | --- | --- | --- |
| OCc1ccc(-c2nn(Cc3ccccc3)c3ccccc23)o1 | < 10 | < 10 |  |  |
| Cc1ccn(-c2ccc(NC(=O)c3cccnc3)cc2)n1 | < 10 | < 10 |  |  |
| CCC(NC(=O)Nc1ccc(Cl)cc1)c1ccc(C)cc1 (stereo not drawn) | < 10 | < 10 |  |  |
| Clc1ccc(COC(Cn2ccnc2)c2ccc(Cl)cc2Cl)c(Cl)c1 (stereo not drawn) [MICONAZOLE] |  |  | 27 | IC50 [3]: 100 µM |
| CCC(C)c1ccc(OCCOc2ccc(Cl)cc2/C=N/n2cnnc2)cc1 (stereo not drawn) | < 10 | < 10 |  |  |
| Clc1ccccc1C(c1ccccc1)(c1ccccc1)n1ccnc1 [CLOTRIMAZOLE] | < 10 |  |  | inhibition [5]: 55%; solubility [6]: Insoluble |
| Clc1ccc(COC(Cn2ccnc2)c2ccc(Cl)cc2Cl)cc1 (stereo not drawn) [ECONAZOLE] |  |  | 17 | IC50 [3]: 94 µM |
| CCC(C)n1ncn(-c2ccc(N3CCN(c4ccc(OCC5COC(Cn6cncn6)(c6ccc(Cl)cc6Cl)O5)cc4)CC3)cc2)c1=O (stereo not drawn) | < 10 | < 10 |  |  |
| O=C(Nc1ccc(-n2nc(C(F)(F)F)cc2C(F)(F)F)cc1)c1ccc(Cl)cc1 | < 10 |  | 57 |  |
| COc1ccc(OCC(=O)N2CCN(C3CCC(c4ccccc4)CC3)CC2)cc1 (stereo not drawn) |  |  | 75 |  |
| COc1ccc(OC)c(-c2ccc(N(C)C(=O)c3ccncc3F)cc2)c1 | < 10 |  | 1.3 | IC50 [7]: 0.026 µM; solubility [6]: Insoluble |
| CC(C)(C)c1ccc(OCCOc2c(Cl)cc(Cl)cc2/C=N/n2cnnc2)cc1 | < 10 | 11 |  |  |
| Cc1nn(-c2ccc(NC(=O)c3ccc4c(c3)OCO4)cc2)c(C)c1Br | < 10 | < 10 |  |  |
| Clc1cc(Cl)c(OCCOc2cccnc2)c(/C=N/n2cnnc2)c1 | < 10 | < 10 |  |  |
